Assay results: paper PMC3728915 (Chemical science (Royal Society of Chemistry : 2010), 2013)
pIC50: −log10 of the molar value.

Key:
[1] = tested on: U-937, HeLa, H460, 786-O, and MCF-7; assay: 72-hour cytotoxicity across five human cell lines; assay type: cell-based; conditions: MTS and SRB cytotoxicity assays
Procedure, shortened: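 Cells were treated with test compound for 72 h. U-937 cells were read by MTS reduction. HeLa, H460, 786-O and MCF-7 cells were read by sulforhodamine B staining. IC50 values are given in nM as the mean with standard deviation, n ≥ 3.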

U-937 cells = assay: Annexin V-FITC / propidium iodide apoptosis analysis; assay type: cell-based, human; conditions: 24 hours, U-937, 100-times the 72-hour IC50 values
[2] = tested on: U-937 and HeLa human cancer cell lines; assay: Anticancer activity screen, cell line not given; assay type: cell-based
Procedure, shortened: (§1)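 Human cancer cells were exposed continuously to test compound for 72 h. Viability was read by MTS for U-937 cells and by sulforhodamine B staining for HeLa cells. IC50 values are given in nM as the mean of at least three determinations with standard deviation.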

[3] = tested on: U-937 (hystiocytic lymphoma); assay: 72-hour MTS cytotoxicity assay in U-937 cells; assay type: cell-based, human; conditions: read-out: IC50 (U-937), 72-hour exposure
Procedure, shortened: as §1

[4] = tested on: HeLa (cervical carcinoma); assay: 72-hour SRB cytotoxicity assay in HeLa cells; assay type: cell-based, human; conditions: read-out: IC50 (HeLa), 72-hour exposure
Procedure, shortened: as §1

(+)-chaetocin C [Compound 5]
IC50 / potency range (in words) [1]: subnanomolar | induction of apoptotic cell death (U-937 cells): induce caspase-dependent apoptotic cell death

(+)-gliocladin B [Compound 7]
pIC50 ([2]; anticancer activity, cell line not specified): < 5.00

CN1C(=O)C(=O)N2C(=C[C@]3(c4c[nH]c5ccccc45)c4ccccc4N[C@H]23)C1=O [Compound 52, (+)-Gliocladin C]
anticancer activity (in words) ([2]; 72-hour exposure, U-937 and HeLa): complete loss of biological activity

CN1C(=O)[C@@]23C[C@]4([C@]56C[C@@]78SS[C@@](CO)(C(=O)N7[C@H]5Nc5ccccc56)N(C)C8=O)c5ccccc5N[C@@H]4N2C(=O)[C@]1(CO)SS3 [Compound 4, (+)-chaetocin A]
IC50 / potency range (in words) [1]: subnanomolar

(+)-12,12'-dideoxyverticillin A [Compound 3]
pIC50 [3]: 7.81 | pIC50 [4]: 8.14
